Measured values from ChEMBL document CHEMBL4257497, “Design, synthesis and biological evaluation of novel 1,3-diarylpyrazoles as cyclooxygenase inhibitors, antiplatelet and anticancer agents” (Medchemcomm, 2018).

Tests used:
Platelet [1] = assay: Antiplatelet activity in human platelet rich plasma assessed as inhibition of arachidonic acid-induced platelet aggregation at 100 uM preincubated for 5 mins followed by arachidonic acid addition measured for 3 mins by aggregometric analysis relative to control; assay type: functional
How it was run: (§1)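 Citrated venous blood (3.2% citrate, 1:9) from healthy donors free of antiplatelet drugs for 10 days; PRP from 800 rpm 10 min spin, PPP from 1500 rpm 10 min; count set to 3.8 × 10^5 platelets […]. PRP stirred at 1100 rpm, 37 °C; compound in DMSO (1% carrier) 5 min before agonist (AA final 700 μM; collagen 5 μg ml−1). Turbidimetric read, triplicate; % inhibition versus DMSO-treated maximum aggregation.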

Platelet [2] = assay: Antiplatelet activity in human platelet rich plasma assessed as inhibition of collagen-induced platelet aggregation at 100 uM preincubated for 5 mins followed by arachidonic acid addition measured for 3 mins by aggregometric analysis relative to control; assay type: functional; how it was run: as §1
MCF7 = assay: Cytotoxicity against human MCF7 cells after 72 hrs by SRB assay; assay type: functional, cell-based
How it was run: (§2)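 Cells cultured in DMEM with 10% FBS, 1% non-essential amino acids, penicillin/streptomycin, 37 °C, 5% CO2. 2000–3000 cells per well seeded, grown 24 h, then exposed 72 h to compound (DMSO) at 40, 20, 10, 5, 2.5 μM. TCA fixation, 0.4% SRB stain, unbound dye washed off with 1% acetic acid, bound dye dissolved in 10 mM Tris base, absorbance 515 nm. IC50 against DMSO controls, triplicate.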

Huh-7 = assay: Cytotoxicity against human HuH7 cells after 72 hrs by SRB assay; assay type: functional, cell-based; how it was run: as §2
[3] = target: T1, COX1 (Prostaglandin G/H synthase 1) (Ovis aries, UniProt P05979); assay: Inhibition of sheep COX1 at 10 uM assessed as reduction in PGE2 formation using arachidonic acid as substrate by enzyme immunoassay relative to control; conditions: probe arachidonic acid
T1 sequence (P05979 whole entry): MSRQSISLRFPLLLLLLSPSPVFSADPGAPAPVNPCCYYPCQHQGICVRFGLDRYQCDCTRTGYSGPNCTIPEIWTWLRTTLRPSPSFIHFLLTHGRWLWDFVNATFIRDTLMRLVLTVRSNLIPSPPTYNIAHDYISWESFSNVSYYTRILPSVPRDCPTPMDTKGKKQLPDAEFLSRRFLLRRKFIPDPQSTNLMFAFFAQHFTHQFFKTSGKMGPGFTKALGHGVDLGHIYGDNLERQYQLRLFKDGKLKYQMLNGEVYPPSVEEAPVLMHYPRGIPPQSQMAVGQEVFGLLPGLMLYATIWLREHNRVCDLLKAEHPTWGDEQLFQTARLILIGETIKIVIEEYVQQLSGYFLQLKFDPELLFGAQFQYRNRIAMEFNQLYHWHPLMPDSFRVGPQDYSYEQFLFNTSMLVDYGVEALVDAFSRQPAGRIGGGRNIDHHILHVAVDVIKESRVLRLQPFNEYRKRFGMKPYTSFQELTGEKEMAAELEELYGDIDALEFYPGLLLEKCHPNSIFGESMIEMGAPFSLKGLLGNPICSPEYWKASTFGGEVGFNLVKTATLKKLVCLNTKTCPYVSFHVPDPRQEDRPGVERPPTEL
How it was run: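 Recombinant ovine COX-1, test agent at 10 μM, arachidonic acid as substrate. PGE2 formed is measured by competitive EIA (PGE2–acetylcholinesterase tracer, monoclonal anti-PGE2, Ellman's reagent, absorbance 412 nm) and quantified from an 8-point PGE2 standard curve. Result given as % inhibition of enzyme activity.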

HCT-116 = assay: Cytotoxicity against human HCT116 cells after 72 hrs by SRB assay; assay type: functional, cell-based; how it was run: as §2
Platelet [4] = assay: Antiplatelet activity in human platelet rich plasma assessed as inhibition of arachidonic acid-induced platelet aggregation preincubated for 5 mins followed by arachidonic acid addition measured for 3 mins by aggregometric analysis; assay type: functional, cell-based
[5] = Homo sapiens, MCF7, 72 h, read-out: IC50
[6] = Homo sapiens, Huh-7, 72 h, read-out: IC50
[7] = Homo sapiens, HCT-116, 72 h, read-out: IC50

SMILES	inhibition at 100 µM (Platelet [1]) [%]	inhibition at 100 µM (Platelet [2]) [%]	IC50 (MCF7; [5]) [µM]	IC50 (Huh-7; [6]) [µM]	inhibition at 10 µM [3] [%]	IC50 (HCT-116; [7]) [µM]	IC50 (Platelet [4]) [µM]	IC50 (Huh-7; huh-7)	IC50 (HCT-116; hct-116)	IC50 (MCF7; mcf7)
O=C(/C=C/c1cn(-c2ccccc2)nc1-c1ccncc1)NCCc1ccncc1	71.4	74.6	11	6.5	26.6	7.1	–	–	–	–
CS(=O)(=O)c1ccc(-n2cc(/C=C/C(=O)NCCc3ccccn3)c(-c3cccnc3)n2)cc1	90.7	78.7	14.3	–	54.6	–	10.1	Not Active	Not Active	–
Cc1nccn1CCNC(=O)/C=C/c1cn(-c2ccccc2)nc1-c1cccnc1	0	15.5	21.8	25.6	2.46	20	–	–	–	–
O=C(/C=C/c1cn(-c2ccccc2)nc1-c1cccnc1)NCc1cccnc1	1.26	63.3	30.9	21	5.56	21.6	–	–	–	–
CS(=O)(=O)c1ccc(-n2cc(/C=C/C(=O)NCCc3ccncc3)c(-c3cccnc3)n2)cc1	100	71.8	–	38.7	7.95	19.8	21.4	–	–	Not Active
Cc1nccn1CCCNC(=O)/C=C/c1cn(-c2ccc(S(C)(=O)=O)cc2)nc1-c1cccnc1	19.5	11.1	–	–	36.8	–	–	Not Active	Not Active	Not Active
O=C(/C=C/c1cn(-c2ccccc2)nc1-c1ccncc1)NCCCn1ccnc1	90.6	88.9	–	6.8	12.6	18.5	33.6	–	–	Not Active
O=C(/C=C/c1cn(-c2ccccc2)nc1-c1ccncc1)NCc1ccncc1	4.96	50.1	–	32.6	5.82	19.9	–	–	–	Not Active
CS(=O)(=O)c1ccc(-n2cc(/C=C/C(=O)NCc3ccccn3)c(-c3cccnc3)n2)cc1	8.92	59.8	–	24.7	10.7	27	–	–	–	Not Active
O=C(/C=C/c1cn(-c2ccccc2)nc1-c1ccncc1)NCCc1cccnc1	93.7	86.9	16.1	–	9.37	14.6	29.1	Not Active	–	–
O=C(/C=C/c1cn(-c2ccccc2)nc1-c1cccnc1)NCCc1ccncc1	11.3	75.9	–	14.5	10.2	26.7	–	–	–	Not Active
Cc1nccn1CCNC(=O)/C=C/c1cn(-c2ccccc2)nc1-c1ccncc1	2.54	35	–	21	16.9	12.6	–	–	–	Not Active
O=C(/C=C/c1cn(-c2ccccc2)nc1-c1cccnc1)NCCc1cccnc1	0	76.6	30.8	8.1	0.45	16.9	–	–	–	–
O=C(/C=C/c1cn(-c2ccccc2)nc1-c1cccnc1)NCc1ccccn1	0	56.5	27.8	18.5	11.3	24.5	–	–	–	–
O=C(/C=C/c1cn(-c2ccccc2)nc1-c1cccnc1)NCCCn1ccnc1	16.1	86.5	15.4	14.3	0.12	17.6	–	–	–	–
CS(=O)(=O)c1ccc(-n2cc(/C=C/C(=O)NCc3ccncc3)c(-c3cccnc3)n2)cc1	6.2	40.9	–	–	12.5	31.7	–	Not Active	–	Not Active
O=C(/C=C/c1cn(-c2ccccc2)nc1-c1cccnc1)NCc1ccncc1	4.54	36.6	–	24.4	11.6	–	–	–	Not Active	Not Active
Cc1nccn1CCCNC(=O)/C=C/c1cn(-c2ccccc2)nc1-c1ccncc1	7.91	41.3	–	21.1	5.41	10.8	–	–	–	Not Active
CS(=O)(=O)c1ccc(-n2cc(/C=C/C(=O)NCCc3cccnc3)c(-c3cccnc3)n2)cc1	14.6	70.3	–	–	1.31	–	–	Not Active	Not Active	Not Active
Cc1nccn1CCNC(=O)/C=C/c1cn(-c2ccc(S(C)(=O)=O)cc2)nc1-c1cccnc1	14.3	8.6	–	–	29.6	–	–	Not Active	Not Active	Not Active
O=C(/C=C/c1cn(-c2ccccc2)nc1-c1ccncc1)NCCc1ccccn1	100	41.9	12.2	27.3	13.1	–	32.8	–	Not Active	–
O=C(/C=C/c1cn(-c2ccccc2)nc1-c1ccncc1)NCc1ccccn1	100	41.6	–	14.7	5.96	20.4	78.3	–	–	Not Active
O=C(/C=C/c1cn(-c2ccccc2)nc1-c1cccnc1)NCCc1ccccn1	3.68	21.9	24.9	18.9	3.21	14.2	–	–	–	–
O=C(/C=C/c1cn(-c2ccccc2)nc1-c1ccncc1)NCc1cccnc1	43.3	63.4	–	–	13.7	14.6	–	Not Active	–	Not Active
CS(=O)(=O)c1ccc(-n2cc(/C=C/C(=O)NCc3cccnc3)c(-c3cccnc3)n2)cc1	90	64.1	–	–	13.1	–	49.8	Not Active	Not Active	Not Active
Cc1nccn1CCCNC(=O)/C=C/c1cn(-c2ccccc2)nc1-c1cccnc1	1.24	60.3	25.1	13.4	0.32	21.4	–	–	–	–
CS(=O)(=O)c1ccc(-n2cc(/C=C/C(=O)NCCCn3ccnc3)c(-c3cccnc3)n2)cc1	82.4	52.6	–	–	40.5	–	–	Not Active	Not Active	Not Active
CC(=O)Oc1ccccc1C(=O)O [ASPIRIN]	100	100	–	–	–	–	7.7	–	–	–
O=c1[nH]cc(F)c(=O)[nH]1 [FLUOROURACIL]	–	–	1.4	–	–	–	–	–	–	–
COc1ccc2c(c1)c(CC(=O)O)c(C)n2C(=O)c1ccc(Cl)cc1 [INDOMETHACIN]	–	–	–	–	69.5	–	–	–	–	–
